Laboratory results reported in ChEMBL document CHEMBL1138348, “A p-[18F]fluoroethoxyphenyl bicyclic nucleoside analogue as a potential positron emission tomography imaging agent for varicella-zoster virus thymidine kinase gene expression” (J Med Chem, 2007).
pIC50: −log10 of the molar value.

How the values were obtained:
Mus musculus [1] = organism: Mus musculus; test: Biodistribution in NMRI mouse urine assessed as radioactivity after 60 mins; type: ADME, organism-based; details: in vivo, 1 h
Procedure, shortened: (§1)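 Male NMRI mice (37–43 g) given 0.1 mL HPLC-purified tracer (diluted in water for injection, EtOH <5%; 37 MBq/mL for 11C tracer, 3.7 MBq/mL for 18F tracer) via tail vein under ketamine/xylazine ip anaesthesia. Decapitation at 2 or 60 min, n=3 per time point. Organs dissected, weighed, gamma counted. Results given as %ID (cpm organ/total cpm recovered) or SUV. Blood mass taken as 7% of body mass. Mean ± SD.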

Kidney [2] = test: Biodistribution in NMRI mouse kidney assessed as radioactivity after 2 mins; type: ADME, organism-based; details: in vivo; procedure, shortened: as §1
Heart [3] = test: Biodistribution in NMRI mouse heart assessed as radioactivity after 2 mins; type: ADME, organism-based; details: in vivo; procedure, shortened: as §1
Blood [4] = test: Drug uptake in mouse blood assessed as radioactivity at 11.5 MBq after 10 mins; type: ADME, tissue-based
Procedure, shortened: (§2)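 About 11.5 MBq of 18F tracer injected iv into mice. Decapitation at 2, 10 or 30 min, n=2 per time point. Blood collected into K2EDTA tubes, weighed and gamma counted. Plasma separated by centrifugation (1837g, 10 min) and counted. Values given as %ID/g normalised to sample weight and injected dose; plasma/whole-blood ratio also derived.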

Nucleic Acid [5] = test: Ratio of drug level in femur bone to blood in mouse assessed as radioactivity at 11.5 MBq, iv after 30 mins; type: ADME, organism-based; details: other tissue, 0.5 h
Procedure, shortened: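 Normal mice injected with 11.5 MBq of the [18F] tracer and killed at 2, 10 or 30 min pi (two animals per time). Left and right femurs were collected, weighed and gamma-counted, and uptake was expressed as %ID/g. Blood %ID/g was reported at the same time points.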

Mus musculus [6] = organism: Mus musculus; test: Biodistribution in NMRI mouse carcass assessed as radioactivity after 60 mins; type: ADME, organism-based; details: in vivo, 1 h; procedure, shortened: as §1
Mus musculus [7] = organism: Mus musculus; test: Biodistribution in NMRI mouse carcass assessed as radioactivity after 2 mins; type: ADME, organism-based; details: in vivo; procedure, shortened: as §1
Lung [8] = test: Biodistribution in NMRI mouse lungs assessed as radioactivity after 60 mins; type: ADME, organism-based; details: in vivo, 1 h; procedure, shortened: as §1
Stomach [9] = test: Biodistribution in NMRI mouse stomach assessed as radioactivity after 2 mins; type: ADME, organism-based; details: in vivo; procedure, shortened: as §1
Kidney [10] = test: Biodistribution in NMRI mouse kidney assessed as radioactivity after 60 mins; type: ADME, organism-based; details: in vivo, 1 h; procedure, shortened: as §1
Heart [11] = test: Biodistribution in NMRI mouse heart assessed as radioactivity after 60 mins; type: ADME, organism-based; details: in vivo, 1 h; procedure, shortened: as §1
[12] = Metabolic stability in mouse urine assessed as radioactivity after 1 hr; type: ADME, tissue-based
Procedure, shortened: (§3)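 Plasma taken 2, 10 or 30 min after iv 18F tracer in normal mice (n=2 per time point), and urine collected at 60 min by manual bladder voiding. Samples spiked with authentic non-radioactive compound and applied without pretreatment to an Oasis HLB column in-line with a C18 RP-HPLC column. Eluate collected as 1 mL fractions and gamma counted. Result given as intact tracer as % of recovered radioactivity.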

Blood [13] = test: Drug uptake in mouse blood assessed as radioactivity at 11.5 MBq after 2 mins; type: ADME, tissue-based; procedure, shortened: as §2
Femur [14] = test: Drug uptake in mouse femur bone assessed as radioactivity at 11.5 MBq after 30 mins; type: ADME, tissue-based; details: in vivo, 0.5 h
Procedure, shortened: (§4)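 Normal mice given 11.5 MBq of 18F tracer. Killed at 2, 10 or 30 min, two animals per time point. Left and right femur and muscle collected, weighed and gamma counted. Uptake given as %ID/g.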

Mus musculus [15] = organism: Mus musculus; test: Biodistribution in NMRI mouse spleen + pancreas assessed as radioactivity after 2 mins; type: ADME, organism-based; details: in vivo; procedure, shortened: as §1
Liver [16] = test: Biodistribution in NMRI mouse liver assessed as radioactivity after 60 mins; type: ADME, organism-based; details: in vivo, 1 h; procedure, shortened: as §1
Plasma [17] = test: Metabolic stability in mouse plasma assessed as radioactivity after 10 mins; type: ADME, cell-free; procedure, shortened: as §3
Plasma [18] = test: Metabolic stability in mouse plasma assessed as radioactivity after 2 mins; type: ADME, cell-free; procedure, shortened: as §3
Muscle tissue [19] = test: Drug uptake in mouse muscle assessed as radioactivity at 11.5 MBq after 2 mins; type: ADME, tissue-based; details: in vivo; procedure, shortened: as §4
Nucleic Acid [20] = test: Ratio of drug level in plasma to whole blood in mouse assessed as radioactivity at 11.5 MBq, iv after 10 mins; type: ADME, organism-based; details: in vivo
Procedure, shortened: (§5)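 Normal mice given about 11.5 MBq of the [18F] tracer iv, killed by decapitation at 2, 10 or 30 min pi (n = 2 per time). Blood was collected into a K2EDTA tube, weighed and gamma-counted, then centrifuged at 1837g for 10 min. Plasma was weighed and counted. Counts were normalised to sample weight and injected dose as %ID/g, and plasma %ID/g was divided by whole-blood %ID/g.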

Liver [21] = test: Biodistribution in NMRI mouse liver assessed as radioactivity after 2 mins; type: ADME, organism-based; details: in vivo; procedure, shortened: as §1
Plasma [22] = test: Metabolic stability in mouse plasma assessed as radioactivity after 30 mins; type: ADME, cell-free; details: 0.5 h; procedure, shortened: as §3
Intestine [23] = test: Biodistribution in NMRI mouse intestine assessed as radioactivity after 60 mins; type: ADME, organism-based; details: in vivo, 1 h; procedure, shortened: as §1
[24] = Drug uptake in LV-VZVTK-IP transduced 293T cells assessed as radioactivity at 185 kBq after 3 hrs; type: ADME, cell-based; details: human, hek-293t
Procedure, shortened: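 293T cells stably transduced with lentivirus carrying VZV-tk-IRES-pac (kept in 1 µg/mL puromycin), alongside untransduced control 293T cells. Plated in triplicate at 200 000 cells/well. After 24 h, fresh medium with HPLC-purified tracer added: 1.1 MBq (11C tracer, 0.5 h) or 185 kBq (18F tracer, 3 h), 37 °C. Cells washed with ice-cold PBS and lysed. Gamma counting. Uptake given as % of total radioactivity per mg protein (Bio-Rad assay).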

Blood [25] = test: Biodistribution in NMRI mouse blood assessed as radioactivity after 2 mins; type: ADME, organism-based; details: in vivo; procedure, shortened: as §1
Intestine [26] = test: Biodistribution in NMRI mouse intestine assessed as radioactivity after 2 mins; type: ADME, organism-based; details: in vivo; procedure, shortened: as §1
Stomach [27] = test: Biodistribution in NMRI mouse stomach assessed as radioactivity after 60 mins; type: ADME, organism-based; details: in vivo, 1 h; procedure, shortened: as §1
Mus musculus [28] = organism: Mus musculus; test: Biodistribution in NMRI mouse urine assessed as radioactivity after 2 mins; type: ADME, organism-based; details: in vivo; procedure, shortened: as §1
Nucleic Acid [29] = test: Ratio of drug level in plasma to whole blood in mouse assessed as radioactivity at 11.5 MBq, iv after 2 mins; type: ADME, organism-based; details: in vivo; procedure, shortened: as §5
Femur [30] = test: Drug uptake in mouse femur bone assessed as radioactivity at 11.5 MBq after 2 mins; type: ADME, tissue-based; details: in vivo; procedure, shortened: as §4
Nucleic Acid [31] = test: Ratio of drug level in plasma to whole blood in mouse assessed as radioactivity at 11.5 MBq, iv after 30 mins; type: ADME, organism-based; details: in vivo, 0.5 h; procedure, shortened: as §5
Mus musculus [32] = organism: Mus musculus; test: Biodistribution in NMRI mouse spleen + pancreas assessed as radioactivity after 60 mins; type: ADME, organism-based; details: in vivo, 1 h; procedure, shortened: as §1
Muscle tissue [33] = test: Drug uptake in mouse muscle assessed as radioactivity at 11.5 MBq after 30 mins; type: ADME, tissue-based; details: in vivo, 0.5 h; procedure, shortened: as §4
Femur [34] = test: Drug uptake in mouse femur bone assessed as radioactivity at 11.5 MBq after 10 mins; type: ADME, tissue-based; details: in vivo; procedure, shortened: as §4
Blood [35] = test: Drug uptake in mouse blood assessed as radioactivity at 11.5 MBq after 30 mins; type: ADME, tissue-based; details: 0.5 h; procedure, shortened: as §2
Lung [36] = test: Biodistribution in NMRI mouse lungs assessed as radioactivity after 2 mins; type: ADME, organism-based; details: in vivo; procedure, shortened: as §1
Blood [37] = test: Biodistribution in NMRI mouse blood assessed as radioactivity after 60 mins; type: ADME, organism-based; details: in vivo, 1 h; procedure, shortened: as §1
Brain [38] = test: Biodistribution in NMRI mouse brain assessed as radioactivity after 60 mins; type: ADME, organism-based; details: in vivo, 1 h; procedure, shortened: as §1
[39] = Partition coefficient, log P in 1-octanol and phosphate buffer at pH 7.4; type: physicochemical; details: 1-octanol/phosphate buffer
Procedure, shortened: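 HPLC-isolated tracer (about 550 kBq 11C or 185 kBq 18F) partitioned between 1-octanol and 0.025 M phosphate buffer pH 7.4 (2 mL each). Vortexed 2 min at room temperature, centrifuged 1837 g for 5 min. Aliquots of both phases weighed and gamma counted. P calculated as the cpm/mL ratio after density correction; n=6.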

Brain [40] = test: Biodistribution in NMRI mouse brain assessed as radioactivity after 2 mins; type: ADME, organism-based; details: in vivo; procedure, shortened: as §1
[41] = Inhibition of HSV1 thymidine kinase; parameters: species or system Human alphaherpesvirus 1
Procedure, shortened: (§6)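 Purified recombinant VZV TK (7.75 ng), HSV-1 TK (226 ng) or human cytosolic TK-1 (455 ng) in 50 mM Tris-HCl pH 8.0, 2.5 mM MgCl2, 10 mM DTT, 2.5 mM ATP, 1 mg/mL BSA, 10 mM NaF, with 1 µM final [CH3-3H]dThd substrate. Incubated 30 min at 37 °C with varied compound concentrations; the reaction was linear over this time. Product bound on DE-81 filters, washed, and counted by liquid scintillation. Result reported as IC50.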

[42] = Inhibition of Varicella zoster virus thymidine kinase; parameters: species or system Human alphaherpesvirus 3; procedure, shortened: as §6
[43] = target: T1, Thymidine kinase, cytosolic (Homo sapiens, UniProt P04183); test: Inhibition of human cytosolic thymidine kinase 1; procedure, shortened: as §6
T1 sequence (P04183 whole entry): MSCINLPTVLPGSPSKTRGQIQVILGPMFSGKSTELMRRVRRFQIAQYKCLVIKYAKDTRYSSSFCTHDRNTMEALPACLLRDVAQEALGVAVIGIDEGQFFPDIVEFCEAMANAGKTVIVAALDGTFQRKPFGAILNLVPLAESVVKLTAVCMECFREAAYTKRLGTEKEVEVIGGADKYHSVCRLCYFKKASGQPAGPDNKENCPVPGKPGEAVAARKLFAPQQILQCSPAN

O=c1nc2oc(-c3ccc(OCC[18F])cc3)cc2cn1[C@H]1C[C@H](O)[C@@H](CO)O1
Drug uptake (Mus musculus [1]): 34.8 %ID | Drug uptake (Kidney [2]): 20.1 %ID | Drug uptake (Heart [3]): 0.3 %ID | Drug uptake (Blood [4]): 1.42 % ID/g | Ratio (Nucleic Acid [5]): 2 | Drug uptake (Mus musculus [6]): 11.9 %ID | Drug uptake (Mus musculus [7]): 18.3 %ID | Drug uptake (Lung [8]): 0.2 %ID | Drug uptake (Stomach [9]): 1.2 %ID | Drug uptake (Kidney [10]): 1.1 %ID | Drug uptake (Heart [11]): 0.1 %ID | Stability [12]: 91.5% | Drug uptake (Blood [13]): 1.57 % ID/g | Drug uptake (Femur [14]): 1.25 % ID/g | Drug uptake (Mus musculus [15]): 1.4 %ID | Drug uptake (Liver [16]): 4.3 %ID | Stability (Plasma [17]): 82% | Stability (Plasma [18]): 94.7% | Drug uptake (Muscle tissue [19]): 0.35 % ID/g | Ratio (Nucleic Acid [20]): 1.34 | Drug uptake (Liver [21]): 24.7 %ID | Stability (Plasma [22]): 40.6% | Drug uptake (Intestine [23]): 44.3 %ID | Drug uptake [24]: 76.6 %ID | Drug uptake (Blood [25]): 4.8 %ID | Drug uptake (Intestine [26]): 17.7 %ID | Drug uptake (Stomach [27]): 1.1 %ID | Drug uptake (Mus musculus [28]): 11.8 %ID | Ratio (Nucleic Acid [29]): 1.39 | Drug uptake (Femur [30]): 0.57 % ID/g | Ratio (Nucleic Acid [31]): 1.02 | Drug uptake (Mus musculus [32]): 1.1 %ID | Drug uptake (Muscle tissue [33]): 0.25 % ID/g | Drug uptake (Femur [34]): 0.66 % ID/g | Drug uptake (Blood [35]): 0.63 % ID/g | Drug uptake (Lung [36]): 0.7 %ID | Drug uptake (Blood [37]): 1.5 %ID | Drug uptake (Brain [38]): 0 %ID | logD [39]: 1.2 | Drug uptake (Brain [40]): 0 %ID

O=c1nc2oc(-c3ccc(OCCCCCCF)cc3)cc2cn1[C@H]1C[C@H](O)[C@@H](CO)O1
pIC50 [41]: < 3.30 | pIC50 [42]: 5.39 | pIC50 [43]: < 3.30
